Data taken from ChEMBL document CHEMBL3526154, “Metabolism, pharmacokinetics, tissue distribution, and stability studies of the prodrug analog of an anti-hepatitis B virus dinucleoside phosphorothioate” (Drug Metab Dispos, 2012).

Experiments:
Details in all cases: in vivo; call rule not given here
Rattus norvegicus [1] = assay: Tmax in male Sprague-Dawley rat at 10 mg/kg, po administered as single dose by liquid scintillation counting analysis; assay type: ADME, organism-based; design: dose 10 mg/kg, route oral
Method in brief: (§1)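 Radioactivity in plasma from rats given a single [35S]-labelled dose, iv (tail vein, 25% PEG 400/75% saline) or oral gavage (0.05 M citric acid, pH 2.5), sampled at 1, 4 and 24 h, measured by liquid scintillation as µg-Eq/ml. Elimination t1/2 and Tmax were derived by noncompartmental analysis with sparse sampling, from nine male and nine female rats.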

[2] = Drug excretion in male Sprague-Dawley rat urine at 10 mg/kg, po administered as single dose measured at 4 to 24 hrs post-dose by liquid scintillation counting analysis; assay type: ADME, organism-based; design: dose 10 mg/kg, route oral
Method in brief: (§2)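 Single [³⁵S]-prodrug dose to rats, i.v. tail-vein bolus (PEG 400/saline vehicle) or oral gavage (citric acid buffer pH 2.5), 5 ml/kg. Urine and feces collected ~1, 4 and 24 h postdose. Radioactivity counted by liquid scintillation and expressed as % of administered dose. Mean and S.D. from nine rats per sex.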

Spleen [3] = assay: Drug uptake in Sprague-Dawley rat spleen at 10 mg/kg, po administered as single dose measured at 1 to 24 hrs post-dose by liquid scintillation counting analysis; assay type: ADME, organism-based; design: dose 10 mg/kg, route oral
Method in brief: (§3)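 [35S]-labelled prodrug given once to rats, iv bolus via tail vein (25% PEG 400/75% saline) or oral gavage (0.05 M citric acid buffer, pH 2.5), 5 ml/kg. Rats euthanised at 1, 4 or 24 h. Liver, lung, kidney, heart, brain, spleen, tail and retro-orbital plasma were collected. Samples were homogenised and solubilised, and radioactivity was counted by liquid scintillation. Values are µg-equivalent/ml or g and % of dose.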

Rattus norvegicus [4] = assay: AUC in male Sprague-Dawley rat at 10 mg/kg, po administered as single dose by liquid scintillation counting analysis; assay type: ADME, organism-based, Plasma; design: dose 10 mg/kg, route oral
Method in brief: (§4)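 Single dose of [³⁵S]-labelled prodrug to rats, i.v. tail-vein bolus in 25% PEG 400/75% saline or oral gavage in 0.05 M citric acid buffer pH 2.5, 5 ml/kg. Retro-orbital blood into EDTA at 1, 4 or 24 h; plasma by centrifugation. Radioactivity by liquid scintillation counting as µg-Eq/ml. Noncompartmental sparse-sampling analysis gives Cmax and AUC; nine rats per sex.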

Liver = assay: Drug uptake in Sprague-Dawley rat liver at 10 mg/kg, po administered as single dose measured at 4 hrs post-dose by liquid scintillation counting analysis; assay type: ADME, organism-based; design: dose 10 mg/kg, route oral; method in brief: as §3
Heart [5] = assay: Drug uptake in Sprague-Dawley rat heart at 10 mg/kg, po administered as single dose measured at 1 to 24 hrs post-dose by liquid scintillation counting analysis; assay type: ADME, organism-based; design: dose 10 mg/kg, route oral
Method in brief: (§5)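 Single i.v. tail-vein bolus or oral gavage of [³⁵S]-prodrug to rats, 5 ml/kg. Euthanised by i.p. pentobarbital overdose at 1, 4 or 24 h. Retro-orbital blood collected; liver, lung, kidney, heart, brain and spleen frozen. Tissues homogenised, solubilised and counted by liquid scintillation. Radioactivity given as µg-Eq/g and % of dose.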

[6] = Drug excretion in male Sprague-Dawley rat feces at 10 mg/kg, po administered as single dose measured at 0 to 1 hr post-dose by liquid scintillation counting analysis; assay type: ADME, organism-based; design: dose 10 mg/kg, route oral; method in brief: as §2
Rattus norvegicus [7] = assay: Tmax in female Sprague-Dawley rat at 10 mg/kg, po administered as single dose by liquid scintillation counting analysis; assay type: ADME, organism-based; design: dose 10 mg/kg, route oral; method in brief: as §1
Rattus norvegicus [8] = assay: Drug recovery in female Sprague-Dawley rat at 10 mg/kg, iv administered as bolus dose measured after 24 hrs by liquid scintillation counting analysis; assay type: ADME, organism-based; design: dose 10 mg/kg, route intravenous
Method in brief: (§6)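 Rats got a single i.v. bolus or oral gavage dose of [³⁵S]-prodrug at 5 ml/kg over a 24 h study. Radioactivity in blood, tissues, carcass, urine and feces measured by liquid scintillation counting. Total recovery given as % of administered dose at 24 h.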

Rattus norvegicus [9] = assay: Cmax in female Sprague-Dawley rat at 10 mg/kg, iv administered as bolus dose by liquid scintillation counting analysis; assay type: ADME, organism-based; design: dose 10 mg/kg, route intravenous; method in brief: as §4
[10] = Drug excretion in male Sprague-Dawley rat feces at 10 mg/kg, iv administered as bolus dose measured at 1 to 4 hrs post-dose by liquid scintillation counting analysis; assay type: ADME, organism-based; design: dose 10 mg/kg, route intravenous; method in brief: as §2
[11] = Drug excretion in male Sprague-Dawley rat feces at 10 mg/kg, po administered as single dose measured at 1 to 4 hrs post-dose by liquid scintillation counting analysis; assay type: ADME, organism-based; design: dose 10 mg/kg, route oral; method in brief: as §2
Lung = assay: Drug uptake in Sprague-Dawley rat lung at 10 mg/kg, po administered as single dose measured at 4 hrs post-dose by liquid scintillation counting analysis; assay type: ADME, organism-based; design: dose 10 mg/kg, route oral; method in brief: as §3
Rattus norvegicus [12] = assay: Cmax in male Sprague-Dawley rat at 10 mg/kg, iv administered as bolus dose by liquid scintillation counting analysis; assay type: ADME, organism-based; design: dose 10 mg/kg, route intravenous; method in brief: as §4
Rattus norvegicus [13] = assay: Terminal half life in female Sprague-Dawley rat at 10 mg/kg, iv administered as bolus dose by liquid scintillation counting analysis; assay type: ADME, organism-based; design: dose 10 mg/kg, route intravenous; method in brief: as §1
Kidney = assay: Drug uptake in Sprague-Dawley rat kidney at 10 mg/kg, po administered as single dose measured at 4 hrs post-dose by liquid scintillation counting analysis; assay type: ADME, organism-based; design: dose 10 mg/kg, route oral; method in brief: as §3
Spleen [14] = assay: Drug uptake in Sprague-Dawley rat spleen at 10 mg/kg, iv administered as bolus dose measured at 1 to 24 hrs post-dose by liquid scintillation counting analysis; assay type: ADME, organism-based; design: dose 10 mg/kg, route intravenous; method in brief: as §3
[15] = Drug excretion in male Sprague-Dawley rat feces at 10 mg/kg, po administered as single dose measured at 4 to 24 hrs post-dose by liquid scintillation counting analysis; assay type: ADME, organism-based; design: dose 10 mg/kg, route oral; method in brief: as §2
Brain [16] = assay: Drug uptake in Sprague-Dawley rat brain at 10 mg/kg, po administered as single dose measured at 1 to 24 hrs post-dose by liquid scintillation counting analysis; assay type: ADME, organism-based; design: dose 10 mg/kg, route oral; method in brief: as §5
[17] = Drug excretion in female Sprague-Dawley rat urine at 10 mg/kg, iv administered as bolus dose measured at 0 to 1 hr post-dose by liquid scintillation counting analysis; assay type: ADME, organism-based; design: dose 10 mg/kg, route intravenous; method in brief: as §2
Heart [18] = assay: Drug uptake in Sprague-Dawley rat heart at 10 mg/kg, iv administered as bolus dose measured at 1 to 24 hrs post-dose by liquid scintillation counting analysis; assay type: ADME, organism-based; design: dose 10 mg/kg, route intravenous; method in brief: as §5
Rattus norvegicus [19] = assay: Drug recovery in female Sprague-Dawley rat at 10 mg/kg, po administered as single dose measured after 24 hrs by liquid scintillation counting analysis; assay type: ADME, organism-based; design: dose 10 mg/kg, route oral; method in brief: as §6
Brain [20] = assay: Drug uptake in Sprague-Dawley rat brain at 10 mg/kg, iv administered as bolus dose measured at 1 to 24 hrs post-dose by liquid scintillation counting analysis; assay type: ADME, organism-based; design: dose 10 mg/kg, route intravenous; method in brief: as §5
[21] = Drug excretion in male Sprague-Dawley rat urine at 10 mg/kg, po administered as single dose measured at 0 to 24 hrs post-dose by liquid scintillation counting analysis; assay type: ADME, organism-based; design: dose 10 mg/kg, route oral; method in brief: as §2
[22] = Drug excretion in male Sprague-Dawley rat urine at 10 mg/kg, po administered as single dose measured at 1 to 4 hrs post-dose by liquid scintillation counting analysis; assay type: ADME, organism-based; design: dose 10 mg/kg, route oral; method in brief: as §2
Rattus norvegicus [23] = assay: Cmax in female Sprague-Dawley rat at 10 mg/kg, po administered as single dose by liquid scintillation counting analysis; assay type: ADME, organism-based; design: dose 10 mg/kg, route oral; method in brief: as §4
Rattus norvegicus [24] = assay: Drug recovery in male Sprague-Dawley rat at 10 mg/kg, iv administered as bolus dose measured after 24 hrs by liquid scintillation counting analysis; assay type: ADME, organism-based; design: dose 10 mg/kg, route intravenous; method in brief: as §6
[25] = Drug excretion in female Sprague-Dawley rat feces at 10 mg/kg, iv administered as bolus dose measured at 0 to 24 hrs post-dose by liquid scintillation counting analysis; assay type: ADME, organism-based; design: dose 10 mg/kg, route intravenous; method in brief: as §2
[26] = Drug excretion in male Sprague-Dawley rat urine at 10 mg/kg, iv administered as bolus dose measured at 0 to 24 hrs post-dose by liquid scintillation counting analysis; assay type: ADME, organism-based; design: dose 10 mg/kg, route intravenous; method in brief: as §2

In the case of `CO[C@@H]1[C@H](OP(=O)(OC[C@H]2O[C@@H](n3cnc4c(N)ncnc43)C[C@@H]2O)[35S]COC(=O)OC(C)C)[C@@H](CO)O[C@H]1n1ccc(=O)[nH]c1=O` (some centres undefined), the Tmax (Rattus norvegicus [1]) is reported as 4 h, the Drug excretion [2] is reported as 33.73% and the Drug uptake (Spleen [3]) is reported as “<= 0.5%”. For the same compound, the AUC (Rattus norvegicus [4]) was 26.86 ugequiv.h/ml, the Drug uptake (Liver) was “Active” and the Drug uptake (Heart [5]) was “<= 0.5%”. It also gave a Drug excretion [6] of 0.01%, a Tmax (Rattus norvegicus [7]) of 4 h and a Drug recovery (Rattus norvegicus [8]) of 84.9%. For the same compound, the Cmax (Rattus norvegicus [9]) was 4.49 ugequiv/ml, the Drug excretion [10] was 0.01% and the Drug excretion [11] was 0.01%. The Drug uptake (Lung) was “Active”, the Cmax (Rattus norvegicus [12]) was 6.51 ugequiv/ml and the “beta t1/2” value (Rattus norvegicus [13]) was 9 h. For the same compound, the Drug uptake (Kidney) was “Active”, the Drug uptake (Spleen [14]) was “<= 0.5%” and the Drug excretion [15] was 35.71%. For the same compound, the Drug uptake (Brain [16]) was “<= 0.5%”, the Drug excretion [17] was 15.81% and the Drug uptake (Heart [18]) was “<= 0.5%”. The Drug recovery (Rattus norvegicus [19]) was 80.4%, the Drug uptake (Brain [20]) was “<= 0.5%” and the Drug excretion [21] was 34.59%. For the same compound, the Drug excretion [22] was 0.86%, the Cmax (Rattus norvegicus [23]) was 2.5 ugequiv/ml and the Drug recovery (Rattus norvegicus [24]) was 83.7%. The Drug excretion [25] was 9.44% and the Drug excretion [26] was 56.15%.
